Experimental findings from ChEMBL document CHEMBL5113407, “Identification and development of a series of disubstituted piperazines for the treatment of Chagas disease” (Eur J Med Chem, 2022) are described below.

Data set [1] deals with Trypanosoma cruzi. Put plainly: Antitrypanosomal activity against intracellularTrypanosoma cruzi amastigote. The data set is classed as functional, organism-based. In a few lines:
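Intracellular T. cruzi amastigote assay; potency expressed as pEC50 from at least three independent replicates, SD ≤0.2.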

Data set [2] is described as follows: Intrinsic clearance in mouse liver microsomes. The data set is classed as ADME, Microsome.
A short description of data set [3]: Kinetic solubility of compound. It is filed as physicochemical. The conditions noted are these: read-out: Kinetic_solubility. The method, boiled down:
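Kinetic solubility read by charged aerosol detection (CAD).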

Data set [4] deals with Trypanosoma cruzi. Put plainly: Antitrypanosomal activity against Trypanosoma cruzi infected in mouse assessed as decrease in parasite level at 50 mg/kg twice daily for 5 days cotreated with 1-ABT. The data set is classed as functional, organism-based. The following applies: time 5.0 day. The method, boiled down:
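Acute infection mouse model; drug given twice daily for 5 days from day 14 post-infection, with 1-ABT 50 mg/kg given 30 min before each dose. Vehicle controls dosed b.i.d. at 10 mL/kg. Whole-body bioluminescence imaging, dorsal and ventral, quantified as total flux (p/s). Cyclophosphamide 200 mg/kg i.p. on days 28, 32 and 36 post-infection to detect relapse. Blood sampled on days 1 and 5 (n = 3).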

Data set [5] can be described thus: Inhibition of Trypanosoma cruzi CYP51.

Values after ≈ are worked out from the molar mass of the structure shown. Active and inactive are the calls of the source. The calls are words filed in the database; no cut-off is given here.

In the case of `Cc1ccc(S(=O)(=O)Nc2ccc(CN3CCN(C(=O)c4cccc(C#N)c4)CC3)cc2)cc1`, the concentration giving a half-maximal response (EC50) in the data set on Trypanosoma cruzi [1] was 0.398 µM.
Turning to `COc1ccc(S(=O)(=O)Nc2ccc(Cn3cc4c(n3)CN(C(=O)c3cccc(Cl)c3)C4)cc2)cc1`, in the data set on Trypanosoma cruzi [1], a half-maximal effect (EC50) was put at 12.6 µM.
Turning to `Cc1ccc(S(=O)(=O)Nc2ccc(CN3CCN(C(=O)c4cc(=O)c5ccccc5n4C)CC3)cc2)cc1`, the concentration for a half-maximal effect (EC50) in the data set on Trypanosoma cruzi [1] is 3.98 µM. The same compound gave a CLint in data set [2] greater than 50 mL/min/g. Also, the solubility kinetic in data set [3] stood at 29 µM (≈ 15.4 µg/mL).
Turning to `Cc1ccc(S(=O)(=O)Nc2ccc(CN(C)[C@H]3CCN(C(=O)c4cccc(Cl)c4)C3)cc2)cc1`, the CLint in data set [2] was greater than 50 mL/min/g.
In the data set with Trypanosoma cruzi [1], `Cc1ccc(S(=O)(=O)Nc2ccc(CN3CCN(C(=O)Cc4coc5ccccc45)CC3)cc2)cc1` had a half-maximal effective concentration (EC50) of 6.31 µM.
As to `Cc1ccc(S(=O)(=O)Nc2ccc(CN3CCN(C(=O)c4cccc(Cl)c4)CC3)cc2)cc1`, the CLint in data set [2] is greater than 50 mL/min/g. The result in the data set with Trypanosoma cruzi [4] was Active. In data set [5], this compound gave a negative-log IC50 (pIC50) of 4.7.
On to `Cc1ccc(S(=O)(=O)Nc2ccc(CN(C)[C@@H]3CCN(C(=O)c4cccc(Cl)c4)C3)cc2)cc1`, for which the CLint in data set [2] was greater than 50 mL/min/g.
